Reference: ChEMBL document CHEMBL1221286, “Development of methotrexate proline prodrug to overcome resistance by MDA-MB-231 cells” (Bioorg Med Chem Lett, 2010)

Key:
Sus scrofa [1] = species: Sus scrofa; assay: Activity of pig kidney prolidase measured per gram of protein
How it was run: (§1)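 Pro-MTX (1 mM) hydrolysed by porcine kidney prolidase at 40 °C. Enzyme was first activated 30 min at 40 °C in 50 mM Tris–HCl (pH 8.0) with 200 mM MnCl2 and 30 mM glutathione. Samples were taken at 15 min, 30 min and 1 h and quenched with equal volume 10% TFA. Released proline was assayed colorimetrically (Chinard's reagent, 90 °C 10 min, A495). Inhibitor runs added Cbz-Pro equimolar to substrate.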

[2] = target: T1, Xaa-Pro dipeptidase (Homo sapiens) (UniProt P12955); assay: Activity of prolidase in human Caco-2 cells measured per gram of protein; format: cell-based
T1 sequence (whole entry): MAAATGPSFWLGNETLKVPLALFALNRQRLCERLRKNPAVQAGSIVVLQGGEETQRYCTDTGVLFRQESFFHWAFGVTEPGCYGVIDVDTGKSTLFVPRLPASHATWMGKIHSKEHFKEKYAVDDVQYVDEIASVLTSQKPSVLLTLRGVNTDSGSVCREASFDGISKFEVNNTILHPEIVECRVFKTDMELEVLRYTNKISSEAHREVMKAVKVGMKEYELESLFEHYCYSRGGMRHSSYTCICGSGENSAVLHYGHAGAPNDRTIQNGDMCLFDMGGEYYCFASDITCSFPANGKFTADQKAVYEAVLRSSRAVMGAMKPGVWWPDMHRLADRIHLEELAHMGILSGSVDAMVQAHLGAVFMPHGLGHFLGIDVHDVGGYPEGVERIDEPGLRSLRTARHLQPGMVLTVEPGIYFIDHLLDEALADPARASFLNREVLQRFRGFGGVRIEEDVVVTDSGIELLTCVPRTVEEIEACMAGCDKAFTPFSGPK
How it was run: (§2)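 Cells were grown to 90% confluence, trypsinized, PBS-washed, and lysed in 1% Triton X-100/PBS. Lysate was spun 18,000 rpm, 30 min, 4 °C. Supernatant was activated 2 h at 37 °C with Tris–HCl/200 mM MnCl2/30 mM glutathione. 1 mM Pro-MTX was then added at 37 °C, sampled at 15, 30 and 60 min, and TFA-quenched. Proline was read colorimetrically; specific activity is per µg protein. Cbz-Pro inhibitor was equimolar.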

[3] = target: T1, Xaa-Pro dipeptidase (Homo sapiens); assay: Activity of prolidase in human HeLa cells measured per gram of protein; format: cell-based; how it was run: as §2
Sus scrofa [4] = species: Sus scrofa; assay: Activity of pig kidney prolidase measured per gram of protein in presence of Cbz-pro; how it was run: as §1
[5] = target: T1, Xaa-Pro dipeptidase (Homo sapiens); assay: Activity of prolidase in human Caco-2 cells measured per gram of protein in presence of Cbz-pro; format: cell-based; how it was run: as §2
[6] = target: T1, Xaa-Pro dipeptidase (Homo sapiens); assay: Activity of prolidase in human HeLa cells measured per gram of protein in presence of Cbz-pro; format: cell-based; how it was run: as §2
Caco-2 = assay: Cytotoxicity against human Caco-2 cells assessed as cell viability by XTT assay; format: functional, cell-based
How it was run: (§3)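 Cells were seeded at 5 × 10^4 per well and grown 48 h at 37 °C, 5% CO2, before medium renewal. Drugs were added at a range of concentrations for 24 h. XTT was added for 4 h, then absorbance read at 490 nm against medium-only controls. Viability was plotted versus concentration to estimate EC50 (mean ± SD, n = 3).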

MCF7 = assay: Cytotoxicity against human MCF7 cells assessed as cell viability by XTT assay; format: functional, cell-based; how it was run: as §3
MDA-MB-231 = assay: Cytotoxicity against human MDA-MB-231 cells assessed as cell viability by XTT assay; format: functional, cell-based; how it was run: as §3
[7] = Chemical stability of the compound in phosphate buffer saline of pH 7.4; format: physicochemical

Q: With `CN(Cc1cnc2nc(N)nc(N)c2n1)c1ccc(C(=O)N[C@H](CCC(=O)O)C(=O)N2CCC[C@@H]2C(=O)O)cc1` as the compound, how does the Activity (Sus scrofa [1]) read?
A: The Activity was 19 pmol/min.

Q: And the Activity [2]?
A: The Activity was 0.42 pmol/min.

Q: And the Activity [3]?
A: Its Activity is 0.35 pmol/min.

Q: What about the Activity (Sus scrofa [4]) of the same compound?
A: The Activity was 8.15 pmol/min.

Q: And the Activity [5]?
A: The Activity was 0.28 pmol/min.

Q: And the Activity [6]?
A: Its Activity is 0.19 pmol/min.

Q: And the EC50 (Caco-2)?
A: Its EC50 is 5.6 µM.

Q: And the EC50 (MCF7)?
A: Its EC50 is 5.2 µM.

Q: What about the EC50 (MDA-MB-231) of the same compound?
A: Its EC50 is 11 µM.

Q: And the Stability [7]?
A: Its Stability is “Stable”.

Q: Which results are given for `CN(Cc1cnc2nc(N)nc(N)c2n1)c1ccc(C(=O)N[C@@H](CCC(=O)O)C(=O)O)cc1` [METHOTREXATE]?
A: EC50 (Caco-2): 1.1 µM; EC50 (MCF7): 0.9 µM; EC50 (MDA-MB-231): 80 µM
